Assay results published in ChEMBL document CHEMBL4613298, “GPBAR1 Activation by C6-Substituted Hyodeoxycholane Analogues Protect against Colitis” (ACS Med Chem Lett, 2020).
Activity calls are given as the source filed them. No cut-off for these calls is given here.

Assays:
Mus musculus [1] = test: Anti-colitis activity in Gpbar1 (-/-) TNBS-induced C57BL/6NCrl mouse model of colitis assessed as effect on body weight loss at 30 mg/kg, po; assay type: functional, organism-based
Procedure, shortened: (§1)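 Gpbar1+/+ and Gpbar1–/– mice given TNBS alone or with test agent at 30 mg/kg; body weight change and CDAI followed over the colitis course; colon sections H&E stained (10× magnification); n = 5 per group.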

[2] = molecular target: T1, G-protein coupled bile acid receptor 1 (Homo sapiens) (UniProt Q8TDU6); test: Agonist activity at GPBAR1 receptor in human THP1 cells assessed as reduction in LPS-induced IL-1beta expression at 10 uM after 18 hrs by RT-PCR analysis; assay type: cell-based; conditions: THP-1
T1 sequence (whole entry): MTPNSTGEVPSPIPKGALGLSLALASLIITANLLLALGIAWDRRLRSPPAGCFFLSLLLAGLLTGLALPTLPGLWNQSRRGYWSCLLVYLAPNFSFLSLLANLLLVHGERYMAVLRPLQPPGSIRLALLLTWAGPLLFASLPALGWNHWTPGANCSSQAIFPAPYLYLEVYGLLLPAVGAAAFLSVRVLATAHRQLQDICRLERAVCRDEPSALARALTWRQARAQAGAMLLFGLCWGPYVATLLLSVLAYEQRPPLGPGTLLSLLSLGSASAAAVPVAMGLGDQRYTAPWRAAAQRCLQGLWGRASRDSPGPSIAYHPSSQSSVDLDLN
Procedure, shortened: (§2)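 THP1 monocytic/macrophage cells primed with LPS, then coincubated with or without test agent at 10 μM; expression of cytokine genes (IL-1β, IL-6, TNF-α, IL-10) measured.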

Mus musculus [3] = test: Antiinflammatory activity in Gpbar1 (+/+) TNBS-induced C57BL/6NCrl mouse model of colitis assessed as reduction in TNFalpha mRNA expression at 30 mg/kg, po by RT-PCR analysis; assay type: functional, organism-based
Procedure, shortened: (§3)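 Gpbar1+/+ and Gpbar1–/– mice given TNBS alone or with test agent at 30 mg/kg; colon samples analysed by RT-PCR for relative mRNA of Il-1β, Il-6, Tnf-α, Il-10 and Gpbar1.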

Mus musculus [4] = test: Effect on IL-1beta mRNA expression in Gpbar1 deficient TNBS-induced C57BL/6NCrl mouse model of colitis harboring […] expression at 30 mg/kg, po by RT-PCR analysis; assay type: functional, organism-based; procedure, shortened: as §3
[5] = molecular target: T1, G-protein coupled bile acid receptor 1 (Homo sapiens); test: Agonist activity at GPBAR1 receptor in human THP1 cells assessed as reduction in LPS-induced IL-6 expression at 10 uM after 18 hrs by RT-PCR analysis; assay type: cell-based; conditions: THP-1; procedure, shortened: as §2
Mus musculus [6] = test: Antiinflammatory activity in Gpbar1 (+/+) TNBS-induced C57BL/6NCrl mouse model of colitis assessed as increase in IL-10 mRNA expression at 30 mg/kg, po by RT-PCR analysis; assay type: functional, organism-based; procedure, shortened: as §3
Mus musculus [7] = test: Anti-colitis activity in Gpbar1 (-/-) TNBS-induced C57BL/6NCrl mouse model of colitis assessed as colon damage at 30 mg/kg, po by H and E staining analysis; assay type: functional, organism-based; procedure, shortened: as §1
Mus musculus [8] = test: Anti-colitis activity in Gpbar1 (+/+) TNBS-induced C57BL/6NCrl mouse model of colitis assessed as decrease in Clinical Disease activity index at 30 mg/kg, po; assay type: functional, organism-based; procedure, shortened: as §1
Mus musculus [9] = test: Effect on IL-10 mRNA expression in Gpbar1 deficient TNBS-induced C57BL/6NCrl mouse model of colitis harboring […] expression at 30 mg/kg, po by RT-PCR analysis; assay type: functional, organism-based; procedure, shortened: as §3
[10] = molecular target: T1, G-protein coupled bile acid receptor 1 (Homo sapiens); test: Transactivation of human GPBAR1 receptor expressed in HEK293T cells assessed as maximum receptor activation at 10 uM after 18 hrs by cAMP response element driven renilla-luciferase dual reporter gene assay relative to TLCA; assay type: functional, cell-based; conditions: HEK-293T
Procedure, shortened: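 HEK-293T cells transfected with GPBAR1 and a CRE-driven luciferase reporter, exposed to compound at 10 μM. Efficacy is maximal CRE transactivation as percent of that caused by TLCA (10 μM). One experiment, triplicate.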

Mus musculus [11] = test: Antiinflammatory activity in Gpbar1 (+/+) TNBS-induced C57BL/6NCrl mouse model of colitis assessed as reduction in IL-6 mRNA expression at 30 mg/kg, po by RT-PCR analysis; assay type: functional, organism-based; procedure, shortened: as §3
Mus musculus [12] = test: Antiinflammatory activity in Gpbar1 (+/+) TNBS-induced C57BL/6NCrl mouse model of colitis assessed as reduction in IL-1beta mRNA expression at 30 mg/kg, po by RT-PCR analysis; assay type: functional, organism-based; procedure, shortened: as §3
Mus musculus [13] = test: Anti-colitis activity in Gpbar1 (-/-) TNBS-induced C57BL/6NCrl mouse model of colitis assessed as decrease in Clinical Disease activity index at 30 mg/kg, po; assay type: functional, organism-based; procedure, shortened: as §1
Mus musculus [14] = test: Effect on IL-6 mRNA expression in Gpbar1 deficient TNBS-induced C57BL/6NCrl mouse model of colitis harboring assessed as reduction in IL-6 mRNA expression at 30 mg/kg, po by RT-PCR analysis; assay type: functional, organism-based; procedure, shortened: as §3
[15] = molecular target: T1, G-protein coupled bile acid receptor 1 (Homo sapiens); test: Agonist activity at GPBAR1 receptor in human THP1 cells assessed as reduction in LPS-induced TNFalpha expression at 10 uM after 18 hrs by RT-PCR analysis; assay type: cell-based; conditions: THP-1; procedure, shortened: as §2
[16] = molecular target: T1, G-protein coupled bile acid receptor 1 (Homo sapiens); test: Agonist activity at GPBAR1 receptor in LPS-stimulated human THP1 cells assessed as increase in IL-10 expression at 10 uM after 18 hrs by RT-PCR analysis; assay type: cell-based; conditions: THP-1; procedure, shortened: as §2
Homo sapiens = species: Homo sapiens; test: Selectivity index, ratio of transactivation of human GPBAR1 receptor expressed in HEK293T cells assessed as maximum receptor activation at 10 uM to transactivation of human FXR (unknown origin) expressed in HepG2 cells co-expressing pSG5RXR/pGL4.70 assessed as maximum receptor activation at 10 uM; assay type: cell-based
Procedure, shortened: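 Ratio of percent activity at GPBAR1 (HEK-293T, CRE-luciferase, 10 μM, vs TLCA 10 μM) to percent activity at FXR (HepG2, IR1-luciferase, 10 μM, vs CDCA 10 μM). Both taken from the same triplicate experiment.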

Mus musculus [17] = test: Anti-colitis activity in Gpbar1 (+/+) TNBS-induced C57BL/6NCrl mouse model of colitis assessed as colon damage at 30 mg/kg, po by H and E staining analysis; assay type: functional, organism-based; procedure, shortened: as §1
Mus musculus [18] = test: Effect on TNFalpha mRNA expression in Gpbar1 deficient TNBS-induced C57BL/6NCrl mouse model of colitis harboring […] expression at 30 mg/kg, po by RT-PCR analysis; assay type: functional, organism-based; procedure, shortened: as §3
[19] = Aqueous solubility of compound in pH 7.4 PBS/MeOH at 10 mM after 24 hrs by LC-MS analysis; assay type: physicochemical; conditions: buffer, pH 7.4, 24 h, 10000 µM
[20] = molecular target: T2, Bile acid receptor (Homo sapiens) (UniProt Q96RI1); test: Transactivation of FXR (unknown origin) expressed in HepG2 cells co-expressing pSG5RXR/pGL4.70 assessed as maximum receptor activation at 10 uM after 18 hrs by IR1 driven dual renilla-luciferase reporter gene assay relative to relative to CDCA; assay type: cell-based
T2 sequence (whole entry): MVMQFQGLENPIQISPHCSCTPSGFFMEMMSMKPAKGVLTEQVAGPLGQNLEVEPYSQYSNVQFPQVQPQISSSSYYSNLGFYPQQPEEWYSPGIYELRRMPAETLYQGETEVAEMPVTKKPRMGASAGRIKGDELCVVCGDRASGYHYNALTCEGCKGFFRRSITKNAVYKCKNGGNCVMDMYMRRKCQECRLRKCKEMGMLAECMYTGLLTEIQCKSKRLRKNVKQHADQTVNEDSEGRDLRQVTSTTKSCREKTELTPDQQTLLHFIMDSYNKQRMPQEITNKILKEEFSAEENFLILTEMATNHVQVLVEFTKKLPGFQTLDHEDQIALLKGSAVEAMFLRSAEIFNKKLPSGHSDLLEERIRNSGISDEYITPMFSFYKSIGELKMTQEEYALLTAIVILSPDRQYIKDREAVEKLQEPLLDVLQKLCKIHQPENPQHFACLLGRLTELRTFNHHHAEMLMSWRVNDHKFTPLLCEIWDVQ
Procedure, shortened: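 FXR reporter assay in HepG2 cells transfected with FXR and an IR1-driven luciferase reporter, compound at 10 μM. Efficacy is maximal IR1 transactivation relative to CDCA (10 μM). One experiment, triplicate.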

Mus musculus [21] = test: Anti-colitis activity in Gpbar1 (+/+) TNBS-induced C57BL/6NCrl mouse model of colitis assessed as effect on body weight loss at 30 mg/kg, po; assay type: functional, organism-based; procedure, shortened: as §1

Compound: CC[C@]1(O)C[C@H]2[C@@H]3CC[C@H]([C@H](C)CC#N)[C@@]3(C)CC[C@@H]2[C@@]2(C)CC[C@@H](O)C[C@@H]12
- Activity (Mus musculus [1]): inactive
- Activity [2]: Active
- Activity (Mus musculus [3]): Active
- Activity (Mus musculus [4]): inactive
- Activity [5]: Active
- Activity (Mus musculus [6]): Active
- Activity (Mus musculus [7]): inactive
- Activity (Mus musculus [8]): Active
- Activity (Mus musculus [9]): inactive
- max activation [10]: 101%
- Activity (Mus musculus [11]): Active
- Activity (Mus musculus [12]): Active
- Activity (Mus musculus [13]): inactive
- Activity (Mus musculus [14]): inactive
- Activity [15]: Active
- Activity [16]: Active
- Selectivity Index (Homo sapiens): 8.2
- Activity (Mus musculus [17]): Active
- Activity (Mus musculus [18]): inactive
- solubility [19]: Soluble
- max activation [20]: 12.3%
- Activity (Mus musculus [21]): Active
